Measurements gathered from unrelated publications.
Lines come from different studies, so protocols differ.
Target: Serine/threonine-protein kinase Sgk3 (SGK3, Homo sapiens, UniProt Q96BR1)
Sequence (Q96BR1 1-496, as in one of the studies): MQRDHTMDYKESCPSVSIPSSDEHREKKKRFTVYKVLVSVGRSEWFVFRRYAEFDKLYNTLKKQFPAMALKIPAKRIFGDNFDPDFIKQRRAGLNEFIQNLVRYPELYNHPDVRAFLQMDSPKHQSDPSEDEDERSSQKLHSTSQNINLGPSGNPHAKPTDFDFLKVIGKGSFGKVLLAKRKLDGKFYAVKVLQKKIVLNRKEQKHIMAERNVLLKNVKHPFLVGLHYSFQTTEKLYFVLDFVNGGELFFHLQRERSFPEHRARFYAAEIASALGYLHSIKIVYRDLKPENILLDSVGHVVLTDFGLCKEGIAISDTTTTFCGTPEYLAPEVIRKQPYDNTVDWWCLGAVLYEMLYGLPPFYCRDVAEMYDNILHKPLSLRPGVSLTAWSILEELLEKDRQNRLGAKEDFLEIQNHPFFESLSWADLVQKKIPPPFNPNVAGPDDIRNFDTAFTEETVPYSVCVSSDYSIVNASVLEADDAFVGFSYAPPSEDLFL

The activity vs control of `CC(C)S(=O)(=O)c1ccc2nccc(Nc3ccc4sc(C5CCCC5)nc4c3)c2c1` is reported as 110% (enzyme activity, inhibitor; 1 µM).
With `Cc1cc(O)c(-c2ccc([C@@H](C)CN(C)C)cc2)c2c1[nH]c(=O)c1sccc12` the inhibition was 3.22% (enzyme activity, inhibitor; 0.1 µM).
The remaining signal of `C[C@H]1CC[C@H](n2c3cnccc3c3cnc(Nc4ccc5c(n4)CCN(C(=O)CO)C5)nc32)CC1` is reported as 39% (cell-free assay; 1 µM).
`CCCCC(=O)Nc1ccc(-c2ccc3ncn(CCC)c(=O)c3c2)cn1` has a remaining binding of 97% (binding, competition with immobilised ligand; 0.5 µM).
The inhibition of `CO[C@@H]1[C@H](N(C)C(=O)c2ccccc2)C[C@H]2O[C@]1(C)n1c3ccccc3c3c4c(c5c6ccccc6n2c5c31)C(=O)NC4` is reported as 43% (enzyme activity, inhibitor; 1 µM).
`COc1ccc2[nH]c3c4[nH]c5ccc(OC)cc5c4c4c(c3c2c1)C(=O)NC4=O` has a remaining binding of 8.1% (binding; 1 µM).
The inhibition of `C#Cc1cc(-c2cc(Nc3nc(N[C@@H](C)c4ccc(F)cn4)ncc3Cl)n[nH]2)ccc1C=O` is reported as 19.1% (enzyme activity, inhibitor; 0.2 µM).
`C=CC(=O)N1CCC[C@@H](n2nc(-c3ccc(Oc4ccccc4)cc3)c3c(N)ncnc32)C1` gave an inhibition of 9% (enzyme activity, inhibitor; 1 µM).
